From ChEMBL document CHEMBL1153848, “Design and synthesis of azolopyrimidoquinolines, pyrimidoquinazolines as anti-oxidant, anti-inflammatory and analgesic activities” (2009)
Activity calls are given as the source filed them.

Experiments:
[1] = test system: Rattus norvegicus; assay: Antiinflammatory activity in Sprague-Dawley rat assessed as protection against carrageenan-induced hind paw edema at 20 mg/kg, po administered 1 hr before carrageenan challenge measured after 1 hr; type: functional
Method in brief: (§1)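 Adult female albino rats (150–180 g), fasted 18 h, six per group. Aqueous suspension in distilled water given orally at 20 mg/kg 1 h before subplantar injection of 0.1 mL 1% w/v carrageenan into the left hind paw. Vehicle controls got 0.5 mL water; diclofenac sodium 20 mg/kg po was the reference. Paw volume was measured by mercury plethysmometer before injection and hourly for 4 h. Inhibition = (Ec−Et)/Ec, with edema = (Vt−V0)/V0.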

[2] = test system: Rattus norvegicus; assay: Antiinflammatory activity in Sprague-Dawley rat assessed as protection against carrageenan-induced hind paw edema at 20 mg/kg, po administered 1 hr before carrageenan challenge measured after 2 hrs; type: functional; method in brief: as §1
[3] = test system: Rattus norvegicus; assay: Antiinflammatory activity in Sprague-Dawley rat assessed as protection against carrageenan-induced hind paw edema at 20 mg/kg, po administered 1 hr before carrageenan challenge measured after 3 hrs; type: functional; method in brief: as §1
[4] = test system: Mus musculus; assay: Central analgesic activity in Swiss albino mouse assessed as thermal stimuli reaction time at 20 mg/kg, po after 30 mins by hot plate method; type: functional
Method in brief: (§2)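 Swiss mice of both sexes (25–30 g), six per group, on a hot plate held at 53 ± 0.5 °C. Latency was timed to hind-paw licking or jumping, with a 60 s cut-off. It was measured before dosing, then at 15, 30, 60 and 90 min after an oral aqueous suspension at 20 mg/kg. Controls were untreated; oral diclofenac sodium 20 mg/kg was the reference.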

[5] = test system: Mus musculus; assay: Central analgesic activity in Swiss albino mouse assessed as thermal stimuli reaction time at 20 mg/kg, po after 60 mins by hot plate method; type: functional; method in brief: as §2
[6] = test system: Mus musculus; assay: Central analgesic activity in Swiss albino mouse assessed as thermal stimuli reaction time at 20 mg/kg, po after 90 mins by hot plate method; type: functional; method in brief: as §2
[7] = test system: Mus musculus; assay: Peripheral analgesic activity in Swiss albino mouse assessed as protection against acetic acid-induced writhing response at 20 mg/kg, po administered 30 mins before acetic acid challenge measured after 30 mins relative to control; type: functional
[8] = test system: Mus musculus; assay: Peripheral analgesic activity in Swiss albino mouse assessed as protection against acetic acid-induced writhing response at 20 mg/kg, po administered 30 mins before acetic acid challenge measured after 1 hr relative to control; type: functional
[9] = test system: Mus musculus; assay: Peripheral analgesic activity in Swiss albino mouse assessed as protection against acetic acid-induced writhing response at 20 mg/kg, po administered 30 mins before acetic acid challenge measured after 2 hrs relative to control; type: functional
[10] = test system: Mus musculus; assay: Peripheral analgesic activity in Swiss albino mouse assessed as protection against acetic acid-induced writhing response at 20 mg/kg, po administered 30 mins before acetic acid challenge measured after 3 hrs relative to control; type: functional
[11] = test system: Brain; assay: Antioxidant activity in Sprague-Dawley rat brain assessed as inhibition of lipid peroxidation; type: functional, tissue-based
[12] = test system: Kidney; assay: Antioxidant activity in Sprague-Dawley rat kidney assessed as inhibition of lipid peroxidation; type: functional, tissue-based
[13] = Antioxidant activity in Sprague-Dawley rat erythrocytes assessed as peroxyl radical-induced hemolysis after 1 hr; type: functional, Erythrocyte
[14] = Antioxidant activity assessed as ABTS radical scavenging activity at 2 mM; type: functional
Method in brief: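 ABTS radical scavenging, read as the fall in colour absorbance after MeOH/phosphate buffer (1:1) is added. % inhibition = (A_control − A_test)/A_control × 100. The negative control uses MeOH/phosphate buffer (1:1) in place of compound, the blank omits ABTS, and ascorbic acid is the positive control.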

## CSC1=Nc2nc3c(c(-c4ccc(Cl)cc4)c2C(N2CCNCC2)N1)CCC/C3=C/c1ccc(Cl)cc1 (stereo not given)
[1]
  Activity: 43.1%
[2]
  Activity: 52%
[3]
  Activity: 42%
[4]
  Activity: 7.93 min
[5]
  Activity: 10.15 min
[6]
  Activity: 11.5 min
[7]
  Activity: 49.5%
[8]
  Activity: 50%
[9]
  Activity: 49.4%
[10]
  Activity: 30.5%
[11]
  Activity: Active
[12]
  Activity: Active

## COc1ccc(/C=c2\sc3nc4nc5c(c(-c6ccc(Cl)cc6)c4c(=O)n3c2=O)CCC/C5=C/c2ccc(Cl)cc2)cc1
[13]
  Activity: 4.54%
[14]
  inhibition: 33.3%
[11]
  Activity: Active
[12]
  Activity: Active

## O=C(CSc1nc2nc3c(c(-c4ccc(Cl)cc4)c2c(=O)[nH]1)CCC/C3=C/c1ccc(Cl)cc1)c1ccccc1
[13]
  Activity: 6.51%
[14]
  inhibition: 33.3%
[11]
  Activity: Active
[12]
  Activity: Active

## CCSc1nc2nc3c(c(-c4ccc(Cl)cc4)c2c(=O)n1CC)CCC/C3=C/c1ccc(Cl)cc1
[13]
  Activity: 30.75%
[14]
  inhibition: 35.2%
[11]
  Activity: Active
[12]
  Activity: Active

## COc1ccc(NC2NC(SC)=Nc3nc4c(c(-c5ccc(Cl)cc5)c32)CCC/C4=C/c2ccc(Cl)cc2)cc1 (stereo not given)
[1]
  Activity: 39.8%
[2]
  Activity: 42.3%
[3]
  Activity: 25.3%
[4]
  Activity: 8.62 min
[5]
  Activity: 9.06 min
[6]
  Activity: 9.22 min
[7]
  Activity: 41.5%
[8]
  Activity: 52%
[9]
  Activity: 49.3%
[10]
  Activity: 37.3%
[11]
  Activity: Active
[12]
  Activity: Active

## CCSc1nc2nc3c(c(-c4ccc(Cl)cc4)c2c(=O)[nH]1)CCC/C3=C/c1ccc(Cl)cc1
[13]
  Activity: 5.6%
[14]
  inhibition: 37%
[11]
  Activity: Active
[12]
  Activity: Active

## CCSc1nc2nc3c(c(-c4ccc(Cl)cc4)c2c(=O)n1C)CCC/C3=C/c1ccc(Cl)cc1
[13]
  Activity: 5.3%
[14]
  inhibition: 31.5%
[11]
  Activity: Active
[12]
  Activity: Active

## O=c1[nH]c(=S)[nH]c2nc3c(c(-c4ccc(Cl)cc4)c12)CCC/C3=C\c1ccc(Cl)cc1
[13]
  Activity: 8.33%
[14]
  inhibition: 44.4%
[11]
  Activity: Active
[12]
  Activity: Active

## O=C([O-])Cc1ccccc1Nc1c(Cl)cccc1Cl.[Na+] [DICLOFENAC SODIUM]
[1]
  Activity: 52.4%
[2]
  Activity: 60.3%
[3]
  Activity: 42%
[4]
  Activity: 10 min
[5]
  Activity: 11.4 min
[6]
  Activity: 13.2 min
[7]
  Activity: 46%
[8]
  Activity: 55.2%
[9]
  Activity: 62%
[10]
  Activity: 39%

## O=c1[nH]c(=S)[nH]c2c1C(c1ccc(Cl)cc1)C1=C(N2)/C(=C/c2ccc(Cl)cc2)CCC1 (stereo not given)
[13]
  Activity: 12.72%
[14]
  inhibition: 59.3%
[1]
  Activity: 56.3%
[2]
  Activity: 62%
[3]
  Activity: 40.2%
[4]
  Activity: 9.42 min
[5]
  Activity: 10.41 min
[6]
  Activity: 11.67 min
[7]
  Activity: 60.4%
[8]
  Activity: 69%
[9]
  Activity: 74.3%
[10]
  Activity: 47.3%
[11]
  Activity: Active
[12]
  Activity: Active

## CC(=O)c1sc2nc3nc4c(c(-c5ccc(Cl)cc5)c3c(=O)n2c1C)CCC/C4=C/c1ccc(Cl)cc1
[13]
  Activity: 6.06%
[14]
  inhibition: 40.7%
[1]
  Activity: 46.7%
[2]
  Activity: 44.2%
[3]
  Activity: 39.2%
[4]
  Activity: 7.54 min
[5]
  Activity: 8.61 min
[6]
  Activity: 12 min
[7]
  Activity: 43.5%
[8]
  Activity: 49%
[9]
  Activity: 53.1%
[10]
  Activity: 38.4%
[11]
  Activity: Active
[12]
  Activity: Active

## O=c1/c(=C/c2ccccc2)sc2nc3nc4c(c(-c5ccc(Cl)cc5)c3c(=O)n12)CCC/C4=C/c1ccc(Cl)cc1
[13]
  Activity: 5.75%
[14]
  inhibition: 40.7%
[1]
  Activity: 59.8%
[2]
  Activity: 59.3%
[3]
  Activity: 42.3%
[4]
  Activity: 9.16 min
[5]
  Activity: 10.78 min
[6]
  Activity: 11.08 min
[7]
  Activity: 73.2%
[8]
  Activity: 76%
[9]
  Activity: 77.2%
[10]
  Activity: 60.3%
[11]
  Activity: Active
[12]
  Activity: Active

## COc1ccc(/C=C2\CCCC3=C2Nc2[nH]c(=S)[nH]c(=O)c2C3c2ccc(OC)cc2)cc1 (stereo not given)
[13]
  Activity: 8.18%
[14]
  inhibition: 66.7%
[1]
  Activity: 59.5%
[2]
  Activity: 62.4%
[3]
  Activity: 46.5%
[4]
  Activity: 9.84 min
[5]
  Activity: 11.62 min
[6]
  Activity: 11.88 min
[7]
  Activity: 69%
[8]
  Activity: 74%
[9]
  Activity: 75.4%
[10]
  Activity: 58.2%
[11]
  Activity: Active
[12]
  Activity: Active

## NNc1nc2nc3c(c(-c4ccc(Cl)cc4)c2c(=O)[nH]1)CCC/C3=C/c1ccc(Cl)cc1
[11]
  Activity: Active
[12]
  Activity: Active

## CC(=O)CSc1nc2nc3c(c(-c4ccc(Cl)cc4)c2c(=O)[nH]1)CCC/C3=C/c1ccc(Cl)cc1
[13]
  Activity: 8.33%
[14]
  inhibition: 35.2%
[11]
  Activity: Active
[12]
  Activity: Active

## C/C(=N/O)c1sc2nc3nc4c(c(-c5ccc(Cl)cc5)c3c(=O)n2c1C)CCC/C4=C/c1ccc(Cl)cc1
[13]
  Activity: 7.22%
[14]
  inhibition: 48.1%
[11]
  Activity: Active
[12]
  Activity: Active

## Nc1ccc(/C=C2/CCCc3c2nc2nc4sc5c(n4c(=O)c2c3-c2ccc(Cl)cc2)ONC5c2cccs2)cc1 (stereo not given)
[13]
  Activity: 4.64%
[14]
  inhibition: 29.6%
[11]
  Activity: Active
[12]
  Activity: Active

## COc1ccc(C2NOc3c2sc2nc4nc5c(c(-c6ccc(Cl)cc6)c4c(=O)n32)CCC/C5=C/c2ccc(Cl)cc2)cc1 (stereo not given)
[13]
  Activity: 7.27%
[14]
  inhibition: 24.1%
[11]
  Activity: Active
[12]
  Activity: Active

## COc1ccc(/C=C/C(=O)c2sc3nc4nc5c(c(-c6ccc(Cl)cc6)c4c(=O)n3c2C)CCC/C5=C/c2ccc(Cl)cc2)cc1
[13]
  Activity: 5.9%
[14]
  inhibition: 22.2%
[11]
  Activity: Active
[12]
  Activity: Active

## Nc1ccc(/C=C2/CCCc3c2nc2nc4s/c(=C\c5cccs5)c(=O)n4c(=O)c2c3-c2ccc(N)cc2)cc1
[13]
  Activity: 6.36%
[14]
  inhibition: 25.9%
[11]
  Activity: Active
[12]
  Activity: Active

## CSc1nc2nc3c(c(-c4ccc(Cl)cc4)c2c(=O)n1C)CCC/C3=C/c1ccc(Cl)cc1
[13]
  Activity: 4.09%
[14]
  inhibition: 31.5%
[11]
  Activity: Active
[12]
  Activity: Active

## CN(C)c1ccc(/C=c2\sc3nc4nc5c(c(-c6ccc(Cl)cc6)c4c(=O)n3c2=O)CCC/C5=C/c2ccc(Cl)cc2)cc1
[13]
  Activity: 7.27%
[14]
  inhibition: 37%
[11]
  Activity: Active
[12]
  Activity: Active

## CSC1=Nc2nc3c(c(-c4ccc(Cl)cc4)c2C(N2CCOCC2)N1)CCC/C3=C/c1ccc(Cl)cc1 (stereo not given)
[1]
  Activity: 39.2%
[2]
  Activity: 47.1%
[3]
  Activity: 37.3%
[4]
  Activity: 8.65 min
[5]
  Activity: 10.98 min
[6]
  Activity: 11.12 min
[7]
  Activity: 45.2%
[8]
  Activity: 47%
[9]
  Activity: 45.2%
[10]
  Activity: 27.8%
[11]
  Activity: Active
[12]
  Activity: Active
